Data on 9 compounds can be found in ChEMBL document CHEMBL2021883, “Amino acid, dipeptide and pseudodipeptide conjugates of ring-substituted 8-aminoquinolines: synthesis and evaluation of anti-infective, β-haematin inhibition and cytotoxic activities” (Eur J Med Chem, 2012).

Series [1] has as its system Plasmodium falciparum. Kind of series: Antimalarial activity against chloroquine-resistant Plasmodium falciparum W2 assessed as plasmodial LDH activity. The class given is functional, organism-based.
For series [2], the system named is Plasmodium falciparum. Kind of series: Antimalarial activity against chloroquine-sensitive Plasmodium falciparum D6 assessed as plasmodial LDH activity. Type of series: functional, organism-based.
A further series relates to Escherichia coli. Kind of series: Antimicrobial activity against Escherichia coli ATCC 35218 by CLSI method. The class given is functional, organism-based.
For the next series, the system named is Pseudomonas aeruginosa. Kind of series: Antimicrobial activity against Pseudomonas aeruginosa ATCC 27853 by CLSI method. The class given is functional, organism-based. The method, boiled down:
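Antibacterial testing used CLSI/NCCLS broth dilution for aerobically growing bacteria, with 20 as the highest test concentration.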

In series [3] the test system is Staphylococcus aureus. Kind of series: Antimicrobial activity against methicillin-resistant Staphylococcus aureus ATCC 43300 by CLSI method. The class given is functional, organism-based.
The nature of series [4]: Selectivity index, ratio of IC50 for african green monkey Vero cells to IC50 for chloroquine-resistant Plasmodium falciparum W2. Type of series: toxicity, cell-based. Particulars: Vero cells versus Plasmodium falciparum W2, read-out: Ratio IC50.
Series [5] has as its system Staphylococcus aureus. Kind of series: Antimicrobial activity against Staphylococcus aureus ATCC 29213 by CLSI method. The class given is functional, organism-based.
Another series relates to Leishmania donovani. Kind of series: Antileishmanial activity against Leishmania donovani promastigote by Alamar Blue assay. The class given is functional, organism-based. Background: Alamar Blue is a resazurin reagent that responds to reducing activity.
A further series relates to Vero. Kind of series: Cytotoxicity against african green monkey Vero cells upto 23.8 […] by neutral dye assay. Type of series: cell-based, Chlorocebus sabaeus. The essentials:
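Vero monkey kidney cells were exposed to compound up to a highest concentration of 23.8, with viability read by neutral red uptake.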

Series [6] can be described thus: Selectivity index, ratio of IC50 for african green monkey Vero cells to IC50 for chloroquine-sensitive Plasmodium falciparum D6. Particulars: Vero cells versus Plasmodium falciparum D6, read-out: Ratio IC50. The class given is toxicity, cell-based.
For series [7], the system named is Mycobacterium intracellulare. Kind of series: Antimicrobial activity against Mycobacterium intracellulare ATCC 23068 by Franzblau method. Type of series: functional, organism-based.
A short description of series [8]: Inhibition of beta-hematin formation. Type of series: functional.
Another series concerns Aspergillus fumigatus. Kind of series: Antifungal activity against Aspergillus fumigatus. Type of series: functional, organism-based. The essentials: (§1)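 Yeasts and A. fumigatus were tested by broth microdilution following the NCCLS antifungal standards. The highest test concentration was 20.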
Series [9] concerns Candida albicans. Kind of series: Antifungal activity against Candida albicans at 20 ug/ml. The class given is functional, organism-based. The method, boiled down: (§2)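 Broth dilution antifungal testing followed the NCCLS reference method for yeasts, with 20 as the highest test concentration. MIC was the lowest concentration with no detectable growth. MFC was the lowest concentration killing the organism.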

In a further series the test system is Cryptococcus neoformans. Kind of series: Antifungal activity against Cryptococcus neoformans. Type of series: functional, organism-based. The essentials:
as §1

Series [10] relates to Candida albicans. Kind of series: Fungicidal activity against Candida albicans at 20 ug/ml. Type of series: functional, organism-based. The method, boiled down:
as §2

The next series has as its system Plasmodium berghei. Kind of series: Antimalarial activity against Plasmodium berghei blood-schizont in mouse malaria model assessed as elimination of parasitemia at 100 mg/kg, po for 4 days for 4 days measured after 7 days. Type of series: functional, organism-based. The arrangement: dose 100 mg/kg. The method, boiled down:
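P. berghei-infected mice, 6 per group, received compound orally once daily for 4 days at 10, 25, 50 or 100 mg/kg/day. "Active" meant all treated animals were parasitaemia-negative up to D+7. "Curative" meant complete parasite elimination with survival to D+60. Outcomes were recorded as cured/total.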

The mark [11] stands for this setting: Plasmodium falciparum, W2, read-out: IC50.
[12] abbreviates: Plasmodium falciparum, D6, read-out: IC50.
Setting [13] is: Leishmania donovani, read-out: IC50.

In brackets after ≈: the same amount, converted by molar mass. Activity calls are given as the source filed them. Unless noted, the rule behind the calls is not given here.

A word on the IC50: it is the concentration needed to halve the response being measured. In general, IC90 refers to the point of the concentration-response curve where the effect stands at 90%. Regarding `COc1cc(NC(C)CCCNC(=O)CC[C@H](NC(=O)[C@@H](N)CCCNC(=N)N)C(=O)O)c2ncccc2c1` (stereo partly drawn), the IC50 in the series on Plasmodium falciparum [1] (setting [11]) was 1.8 µg/mL (≈ 3.3 µM); in the series on Plasmodium falciparum [2] (setting [12]), 1.8 µg/mL (≈ 3.3 µM); in the series on Leishmania donovani, “Not Active”; in the series with Vero, “Non-toxic”. The result (in the series with Escherichia coli; in the series on Pseudomonas aeruginosa; with Staphylococcus aureus [3]; in the series on Staphylococcus aureus [5]; in [7]) was inactive. In addition, the selectivity ratio in [4] and in series [6] was over 13.2 throughout. The IC90 result with Leishmania donovani was “inactive”.

In general, MFC refers to the lowest tested concentration that kills the fungus rather than only halting it. One may read the MIC as the least concentration at which growth counts as inhibited. Consider `COc1cc(NC(C)CCCNC(=O)[C@@H](CCCNC(=N)N)NC(=O)[C@H](N)CCCNC(=N)N)c2ncccc2c1` (stereo partly drawn), for which the IC50 in the series on Plasmodium falciparum [1] (setting [11]) was 1.7 µg/mL (≈ 2.97 µM); with Plasmodium falciparum [2] (setting [12]), 1.3 µg/mL (≈ 2.27 µM); in series [8] it was 32 µM; in the series on Leishmania donovani (setting [13]), 17 µg/mL (≈ 29.7 µM); in the series with Vero, “Non-toxic”; in the series on Cryptococcus neoformans, 7 µg/mL (≈ 12.2 µM). Also, the result (in the series on Escherichia coli; in the series on Pseudomonas aeruginosa; in the series with Staphylococcus aureus [3]; in the series with Staphylococcus aureus [5]; in the series on Aspergillus fumigatus; in series [7]) was inactive. Further, the result with Candida albicans [9] and in the series with Candida albicans [10] was inactive. The selectivity ratio was over 14 in series [4] and over 18.3 in series [6]. Moreover, in the series on Leishmania donovani (Leishmania donovani), the IC90 was 36 µg/mL (≈ 63 µM). In the series on Cryptococcus neoformans, the MFC came out at 10 µg/mL (≈ 17.5 µM). In the series with Cryptococcus neoformans, this compound showed an MIC of 10 µg/mL (≈ 17.5 µM).

For the compound `COc1cc(NC(C)CCCNC(=O)[C@@H](CCCN)NC(=O)[C@H](N)CCCN)c2ncccc2c1` (stereo partly drawn), the IC50 in the series on Plasmodium falciparum [1] (setting [11]) was 4.76 µg/mL (≈ 9.76 µM); in the series with Plasmodium falciparum [2], “Not Active”; in series [8], 420 µM; in the series on Leishmania donovani (setting [13]), 40 µg/mL (≈ 82 µM); in the series on Vero, “Non-toxic”; in the series on Cryptococcus neoformans it was 3.5 µg/mL (≈ 7.18 µM). For the same compound, the outcome (in the series on Escherichia coli; with Pseudomonas aeruginosa; with Staphylococcus aureus [3]; in the series with Staphylococcus aureus [5]; in the series on Aspergillus fumigatus; in [7]) was inactive. Further, the result with Candida albicans [9] and in the series with Candida albicans [10] was inactive. Moreover, the selectivity ratio in [4] is over 5. For the same compound, in the series with Leishmania donovani, the IC90 entry is “inactive”. The same compound yielded an MFC against Cryptococcus neoformans of 5 µg/mL (≈ 10.3 µM). It took 5 µg/mL (≈ 10.3 µM) to inhibit growth in the series on Cryptococcus neoformans (MIC).

With `COc1cc(NC(C)CCCNC(=O)C[C@@H](NC(=O)[C@H](N)CCCNC(=N)N)C(=O)O)c2ncccc2c1` (stereo partly drawn), the IC50 in the series with Plasmodium falciparum [1] (setting [11]) is 4.2 µg/mL (≈ 7.92 µM); with Plasmodium falciparum [2] (setting [12]), 3.2 µg/mL (≈ 6.03 µM); in series [8], 210 µM; with Leishmania donovani (setting [13]), 20.1 µg/mL (≈ 37.9 µM); in the series on Vero, “Non-toxic”. Moreover, the result (with Escherichia coli; in the series on Pseudomonas aeruginosa; in the series on Staphylococcus aureus [3]; with Staphylococcus aureus [5]; in [7]) was inactive. Moreover, the values for the selectivity ratio in [4] and in [6] were over 5.6 and over 7.4, respectively. This compound came in with an IC90 in the series on Leishmania donovani (Leishmania donovani) of 33 µg/mL (≈ 62.2 µM).

With `COc1cc(NC(C)CCCNC(=O)[C@H](CCCNC(=N)N)NC(=O)[C@@H](N)CCCNC(=N)N)c2ncccc2c1` (stereo partly drawn), the 50% inhibitory concentration (IC50) with Plasmodium falciparum [1] (setting [11]) was 4.76 µg/mL (≈ 8.33 µM); in the series with Plasmodium falciparum [2], “Not Active”; in series [8] it was 81 µM; with Leishmania donovani, “Not Active”; in the series on Vero it was “Non-toxic”; with Cryptococcus neoformans it was 4.5 µg/mL (≈ 7.87 µM). The outcome (in the series with Escherichia coli; with Pseudomonas aeruginosa; with Staphylococcus aureus [3]; in the series on Staphylococcus aureus [5]; in the series with Aspergillus fumigatus; in [7]) was inactive. The result with Candida albicans [9] and with Candida albicans [10] was inactive. In addition, the selectivity ratio in [4] is over 5. In the series on Leishmania donovani, the IC90 result was “inactive”. This compound also came in with an MFC with Cryptococcus neoformans of 10 µg/mL (≈ 17.5 µM). The compound further registered an MIC in the series on Cryptococcus neoformans of 10 µg/mL (≈ 17.5 µM).

Turning to `COc1cc(NC(C)CCCNC(=O)[C@H](CCCN)NC(=O)[C@@H](N)CCCN)c2ncccc2c1` (stereo partly drawn), the 50% inhibitory concentration (IC50) result in the series with Plasmodium falciparum [1] was “Not Active”; in the series with Plasmodium falciparum [2], “Not Active”; in series [8], over 1000 µM; with Leishmania donovani (setting [13]) it was 4 µg/mL (≈ 8.2 µM); with Vero it was “Non-toxic”; in the series with Cryptococcus neoformans it was 5.5 µg/mL (≈ 11.3 µM). Further, in the series with Plasmodium berghei, the result was Active. Moreover, the outcome (with Escherichia coli; with Pseudomonas aeruginosa; in the series on Staphylococcus aureus [3]; in the series on Staphylococcus aureus [5]; with Aspergillus fumigatus; in series [7]) was inactive. Moreover, the result with Candida albicans [9] and in the series on Candida albicans [10] was inactive. Also, the IC90 in the series with Leishmania donovani (Leishmania donovani) was 20 µg/mL (≈ 41 µM). In the series on Cryptococcus neoformans, this compound had an MFC of 20 µg/mL (≈ 41 µM). Besides, 10 µg/mL (≈ 20.5 µM) was the least that counted as inhibitory against Cryptococcus neoformans (MIC).

As to `COc1cc(NC(C)CCCNC(=O)C[C@H](NC(=O)[C@@H](N)CCCNC(=N)N)C(=O)O)c2ncccc2c1` (stereo partly drawn), the IC50 with Plasmodium falciparum [1] (setting [11]) is 2.9 µg/mL (≈ 5.47 µM); with Plasmodium falciparum [2] (setting [12]) it was 3 µg/mL (≈ 5.65 µM); in series [8] it was 120 µM; in the series with Leishmania donovani, “Not Active”; with Vero it was “Non-toxic”. In addition, the result (in the series with Escherichia coli; with Pseudomonas aeruginosa; in the series with Staphylococcus aureus [3]; with Staphylococcus aureus [5]; in series [7]) was inactive. Besides, the results for the selectivity ratio in series [4] and in [6] were over 8.2 and over 7.9, respectively. For the same compound, the IC90 result in the series with Leishmania donovani is “inactive”.

On to `COc1cc(NC(C)CCCNC(=O)C[C@@H](NC(=O)[C@H](N)CCCCN)C(=O)O)c2ncccc2c1` (stereo partly drawn), for which the IC50 with Plasmodium falciparum [1] (setting [11]) is 3.2 µg/mL (≈ 6.37 µM); with Plasmodium falciparum [2] (setting [12]), 2.4 µg/mL (≈ 4.78 µM); in series [8], 160 µM; in the series on Leishmania donovani, “Not Active”; with Vero, “Non-toxic”; in the series on Cryptococcus neoformans it was 4.5 µg/mL (≈ 8.95 µM). The result (in the series on Escherichia coli; in the series with Pseudomonas aeruginosa; in the series with Staphylococcus aureus [3]; with Staphylococcus aureus [5]; in the series with Aspergillus fumigatus; in series [7]) was inactive. Also, the outcome with Candida albicans [9] and with Candida albicans [10] was inactive. For the same compound, the selectivity ratio was over 7.4 in series [4] and over 9.9 in [6]. In the series with Leishmania donovani, the IC90 entry was “inactive”. In the series with Cryptococcus neoformans, this compound had an MFC of 10 µg/mL (≈ 19.9 µM). Besides, the MIC against Cryptococcus neoformans amounted to 10 µg/mL (≈ 19.9 µM).

Regarding `COc1cc(NC(C)CCCNC(=O)NCCC[C@@H](N)C(=O)O)c2nc(C(C)(C)C)ccc2c1` (stereo partly drawn), the IC50 with Plasmodium falciparum [1] (setting [11]) is 4.76 µg/mL (≈ 10.1 µM); in the series with Plasmodium falciparum [2] (setting [12]), 4.2 µg/mL (≈ 8.87 µM); in [8], 250 µM; with Leishmania donovani it was “Not Active”; with Vero, “Non-toxic”. Besides, the outcome (in the series with Escherichia coli; in the series on Pseudomonas aeruginosa; with Staphylococcus aureus [3]; in the series on Staphylococcus aureus [5]; in series [7]) was inactive. Further, the selectivity ratio in [4] was 5; in series [6], over 5.5. Further, the IC90 result in the series on Leishmania donovani was “inactive”.
